For data set [1], the system named is HCT-116. In words: Induction of cell cycle arrest in human HCT116 cells assessed as accumulation at sub-G1 phase at 15 uM after 48 hrs by propidium iodide staining-based flow cytometric analysis in presence of RNase A (reference value: 6.5%). It counts as functional.
Data set [2] has as its system HCT-116. In words: Induction of cell cycle arrest in human HCT116 cells assessed as accumulation at G2/M phase at 30 uM after 48 hrs by propidium iodide staining-based flow cytometric analysis in presence of RNase A (reference value: 19.7%). It counts as functional. (In flow cytometry, cells or beads pass a laser one at a time.)
The test system of data set [3] is HCT-116. In words: Induction of apoptosis in human HCT116 cells assessed as late apoptotic cells at 7.5 uM after 48 hrs by annexin V-FITC/propidium iodide staining-based flow cytometric analysis (reference value: 5.2%). It counts as functional.
Data set [4] has as its system HCT-116. The data set is described as follows: Induction of apoptosis in human HCT116 cells assessed as viable cells at 7.5 uM after 48 hrs by annexin V-FITC/propidium iodide staining-based flow cytometric analysis (reference value: 91.2%). It counts as functional. The note with it: HCT-116, 48 h, read-out: Activity.
In data set [5] the test system is HCT-116. The data set is described as follows: Induction of apoptosis in human HCT116 cells assessed as viable cells at 15 uM after 48 hrs by annexin V-FITC/propidium iodide staining-based flow cytometric analysis (reference value: 91.2%). The data set is classed as functional. Particulars: HCT-116, 48 h, read-out: Activity.
The test system of data set [6] is HCT-116. In words: Induction of apoptosis in human HCT116 cells assessed as increase in Bim expression after 48 hrs by Western blot analysis. It counts as functional, cell-based. In outline: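 Cells treated for 48 h and lysed in RIPA buffer (pH 8.0). Total protein was measured by BCA, and equal protein was resolved on 8−13% SDS-PAGE and moved to PVDF. Membranes were blocked in 5% BSA/TBST and given primary antibody overnight at 4 °C, then an HRP secondary for 2 h at RT. Detection by enhanced chemiluminescence.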
(In general: In western blotting, separated proteins are transferred to a membrane and probed.)

In data set [7] the test system is HCT-116. In words: Induction of apoptosis in human HCT116 cells assessed as late apoptotic cells at 30 uM after 48 hrs by annexin V-FITC/propidium iodide staining-based flow cytometric analysis in presence of NAC (reference value: 7.2%). It counts as functional.
For data set [8], the system named is HCT-116. In words: Induction of apoptosis in human HCT116 cells assessed as viable cells at 30 uM after 48 hrs by annexin V-FITC/propidium iodide staining-based flow cytometric analysis in presence of NAC (reference value: 87.4%). The data set is classed as functional. The note with it: HCT-116, 48 h, read-out: Activity.
Data set [9] concerns Mus musculus. In words: Toxicity in nude mouse assessed as change in body weight at 5 to 10 mg/kg, ip administered 3 times per week measured on day 41. Particulars: in vivo. It counts as organism-based. In outline:
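Nude mice implanted s.c. in the flank with 2 × 10^6 HCT116 cells. Once tumors reached about 120 mm3, mice were randomized, six per group, to vehicle or compound at 5 or 10 mg/kg ip (200 μL) three times weekly; irinotecan 10 mg/kg ip once weekly as reference. Body weight recorded twice weekly to assess toxicity; study ended day 41.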

Data set [10] concerns HCT-116. The data set is described as follows: Induction of cell cycle arrest in human HCT116 cells assessed as accumulation at sub-G1 phase at 15 uM after 24 hrs by propidium iodide staining-based flow cytometric analysis in presence of RNase A (reference value: 1.5%). The data set is classed as functional.
The subject of data set [11] is HCT-116. In words: Induction of cell cycle arrest in human HCT116 cells assessed as accumulation at S phase at 30 uM after 24 hrs by propidium iodide staining-based flow cytometric analysis in presence of RNase A (reference value: 13.4%). The data set is classed as functional.
Data set [12] can be described thus: Downregulation of cyclin B1 expression in human HCT116 cells at 7.5 to 30 uM after 24 hrs by Western blot analysis. The data set is classed as functional, cell-based. Particulars: HCT-116. The gist of the method: (§1)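 HCT116 cells exposed 24 h in complete medium; lysed in RIPA buffer (pH 8.0), protein by BCA, equal loads run on 8–13% SDS-PAGE, PVDF transfer, blocked in 5% BSA/TBST, primary antibodies overnight at 4 °C, HRP secondaries 2 h RT, ECL detection; β-actin as loading control.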

A short description of data set [13]: Downregulation of ATR expression in human HCT116 cells at 30 uM after 1 hr by Western blot analysis. It counts as functional, cell-based. Particulars: HCT-116, TDE = time-dependent effect. The gist of the method: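 HCT116 cells exposed for 1 h in complete medium; RIPA lysates quantified by BCA, equal protein separated on 8–13% SDS-PAGE, transferred to PVDF, probed with primary antibodies overnight at 4 °C and HRP secondaries, chemiluminescence read-out.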

The target of data set [14] is Serine-protein kinase ATM/ATR (Homo sapiens) (UniProt Q13315+Q13535). In words: Activation of ATM/ATR in human HCT116 cells assessed as increase in Chk1 phosphorylation at S345 at 7.5 to 30 uM after 24 hrs by Western blot analysis. The note with it: HCT-116. The data set is classed as cell-based. In outline: as §1
Data set [15] in a line: Upregulation of MDM2 expression in p53-null human HCT116 cells at 7.5 to 30 uM after 24 hrs by Western blot analysis. Particulars: HCT-116. It counts as functional, cell-based.
Data set [16] relates to HCT-116. The data set is described as follows: Increase in p27 expression in human HCT116 cells after 24 hrs by western blot analysis. It counts as functional, cell-based. In outline:
as §1

The test system of data set [17] is HCT-116. In words: Increase in Cul-1 expression in human HCT116 cells after 24 hrs by western blot analysis. The data set is classed as functional, cell-based. The gist of the method: as §1
A short description of data set [18]: (§2) Antiproliferative activity against human HCT116 cells after 24 to 72 hrs by SRB assay. The note with it: HCT-116. It counts as functional, cell-based. The gist of the method: (§3)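 Cells grown in 96-well plates (RPMI 1640; MRC-5 in MEM, 10% FBS, antibiotics) with compound […]; fixed in 10% TCA 30 min at 4 °C, stained 0.4% SRB in 1% acetic acid 1 h, dye dissolved in 10 mM Tris pH 10.0, A515 read; viability as % of solvent control, IC50 by nonlinear regression; mean of three independent experiments.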
(In general: In SRB staining, fixed cells bind dye roughly in proportion to their protein.)

In data set [19] the test system is HCT-116. The data set is described as §2. It counts as functional, cell-based. In outline: as §3
For data set [20], the system named is SW480. In words: Antiproliferative activity against human SW480 cells after 24 to 72 hrs by SRB assay. It counts as functional, cell-based. The gist of the method: as §3
The subject of data set [21] is Mus musculus. The data set is described as follows: Upregulation of p21 in human HCT116 cells xenografted in nude mouse at 5 to 10 mg/kg, ip administered 3 times per week measured on day 41 by Western blot analysis. It counts as functional, organism-based. The note with it: HCT-116. In outline: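 HCT116 xenografts in nude mice dosed ip at 5 or 10 mg/kg three times weekly to day 41. Portions of the excised frozen tumors were thawed on ice, homogenized in complete lysis buffer, protein quantified by Bradford, and p21, p27 and Skp2 assessed by Western blot with β-actin as internal control.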

For data set [22], the system named is Mus musculus. The data set is described as follows: Downregulation of Skp2 in human HCT116 cells xenografted in nude mouse at 5 to 10 mg/kg, ip administered 3 times per week measured on day 41 by Western blot analysis. It counts as functional, organism-based. The note with it: HCT-116. The gist of the method:
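Excised frozen xenograft tumours homogenised in lysis buffer; protein by Bradford assay, then Western blotting for Skp2 with β-actin as control.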

The subject of data set [23] is HCT-116. In words: Induction of cell cycle arrest in human HCT116 cells assessed as accumulation at G0/G1 phase at 7.5 uM after 24 hrs by propidium iodide staining-based flow cytometric analysis in presence of RNase A (reference value: 64.6%). The data set is classed as functional.
Data set [24] deals with HCT-116. In words: Induction of cell cycle arrest in human HCT116 cells assessed as accumulation at G0/G1 phase at 15 uM after 24 hrs by propidium iodide staining-based flow cytometric analysis in presence of RNase A (reference value: 64.6%). The data set is classed as functional.

Activity calls are given as the source filed them. The calls are words filed in the database; no cut-off is given here.

As usually defined, the IC50 is the point on the concentration scale where inhibition reaches its midpoint. The low end stands for greater potency, the high end for weaker potency. Consider `O=C/C=C/c1ccc2c(c1)O[C@@H](CO)[C@H](c1ccc(O)c(O)c1)O2` [AMERICANIN A], for which the Activity in data set [1] is 37.9%; in data set [2] it was 19%; in data set [3] it was 10.4%; in data set [6], “Dose-dependent effect”; in [7] it was 18.9%; in [9] it was “Non-toxic”. The Activity in [10] was 3%; in [11], 18.4%; in data set [13], “tde”; in data set [14], “Dose-dependent effect”; in [16], “Dose-dependent effect”; in data set [19] it was “Dose-dependent effect”. Also, the Activity in [23] came out at 55.4%; in data set [24], 47.5%. The viability at 7.5 µM in data set [4] worked out at 84.6%. The viability at 15 µM in data set [5] worked out at 76.3%. Further, the viability at 30 µM in [8] is 73.2%. The outcome in data set [12], in [15], in data set [17], in data set [21] and in data set [22] was Active. In addition, the concentration for half-maximal inhibition (IC50) turned out to be 7.6 µM in data set [18] and 27.4 µM in data set [20].
